Assay results published in ChEMBL document CHEMBL3351782, “Synthesis and biological evaluation of glaucocalyxin A derivatives as potential anticancer agents” (Eur J Med Chem, 2014).

How the values were obtained:
KB [1] = experiment: Retention time of the compound in human KB cells lysates treated with 500 uM in presence of 10 mM cysteine by LC-HRMS method
A549 = experiment: Antiproliferative activity against human A549 cells after 48 hrs by MTT assay; assay type: functional, cell-based; settings: A549, 48 h
Summary of the method: (§1)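 Cells were seeded at 3 × 10^3 per well and exposed 24 h later, while growing exponentially, to compounds at final concentrations of 1.25 to 40 for 48 h. MTT (5 mg/mL in PBS) was then added for 6 h. The medium was aspirated, the formazan dissolved in DMSO and absorbance read at 570 nm. Survival is relative to untreated cells; IC50 comes from triplicate wells in at least three independent experiments.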

KB [2] = experiment: Induction of apoptosis in human KB cells assessed as early apoptotic cells level at 5 uM after 48 hrs by Annexin V and propidium iodide staining based flow cytometry (reference value: 7.08%); assay type: functional
Summary of the method: (§2)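 KB cells were plated in 6-well plates at 2.5 × 10^5 cells/mL and treated for 48 h. Adherent and floating cells were pooled, washed twice in PBS and stained with Annexin V and PI in binding buffer for 20 min at room temperature. Samples were read immediately on a FACSCalibur; untreated cells served as control. Values are means ± SE of at least three independent experiments.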

KB [3] = experiment: Induction of apoptosis in human KB cells assessed as viable cells level at 10 uM after 48 hrs by Annexin V and propidium iodide staining based flow cytometry (reference value: 87.4%); assay type: functional
Summary of the method: as §2

KB [4] = experiment: Induction of apoptosis in human KB cells assessed as late apoptotic cells level at 10 uM after 48 hrs by Annexin V and propidium iodide staining based flow cytometry (reference value: 2.26%); assay type: functional
Summary of the method: as §2

KB [5] = experiment: Antiproliferative activity against human KB cells after 48 hrs by MTT assay; assay type: functional, cell-based
Summary of the method: as §1

KB [6] = experiment: Induction of apoptosis in human KB cells assessed as viable cells level at 20 uM after 48 hrs by Annexin V and propidium iodide staining based flow cytometry (reference value: 87.4%); assay type: functional
Summary of the method: as §2

[7] = Stability in 80% rat plasma assessed as parent compound remaining at 1 uM at 37 degC after 24 hrs by HPLC method; assay type: ADME, cell-free; settings: read-out: Stability
Summary of the method: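 Thawed rat plasma was diluted to 80% v/v with 0.1 M PBS, pH 7.4. Compound was spiked from DMSO stock (1% v/v DMSO final) and held at 37 °C. Aliquots were quenched with two volumes of acetonitrile and centrifuged at 4 °C, 10,000 g, 10 min. Supernatants were run on HPLC with external standard; the result is percent parent remaining at 24 h, mean ± SD, n = 3.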

[8] = Antiproliferative activity against human HL60 cells after 48 hrs by MTT assay; assay type: functional, cell-based; settings: HL-60, 48 h
Summary of the method: as §1

[9] = Antiproliferative activity against human SGC7901 cells after 48 hrs by MTT assay; assay type: functional, cell-based; settings: SGC-7901, 48 h
Summary of the method: as §1

KB [10] = experiment: Induction of apoptosis in human KB cells assessed as early apoptotic cells level at 10 uM after 48 hrs by Annexin V and propidium iodide staining based flow cytometry (reference value: 7.08%); assay type: functional
Summary of the method: as §2

KB [11] = experiment: Induction of apoptosis in human KB cells assessed as necrotic cells level at 5 uM after 48 hrs by Annexin V and propidium iodide staining based flow cytometry (reference value: 3.23%); assay type: functional
Summary of the method: as §2

B16 = experiment: Antiproliferative activity against mouse B16 cells after 48 hrs by MTT assay; assay type: functional, cell-based; settings: B16, 48 h
Summary of the method: as §1

KB [12] = experiment: Induction of apoptosis in human KB cells after 48 hrs by Annexin V and propidium iodide staining based flow cytometry; assay type: functional, cell-based
Summary of the method: as §2

[13] = Antiproliferative activity against human HL7702 cells after 48 hrs by MTT assay; assay type: cell-based; settings: L02, 48 h
Summary of the method: as §1

[14] = Antiproliferative activity against human SMMC7721 cells after 48 hrs by MTT assay; assay type: functional, cell-based; settings: SMMC-7721, 48 h
Summary of the method: as §1

KB [15] = experiment: Induction of apoptosis in human KB cells assessed as necrotic cells level at 10 uM after 48 hrs by Annexin V and propidium iodide staining based flow cytometry (reference value: 3.23%); assay type: functional
Summary of the method: as §2

KB [16] = experiment: Induction of apoptosis in human KB cells assessed as late apoptotic cells level at 5 uM after 48 hrs by Annexin V and propidium iodide staining based flow cytometry (reference value: 2.26%); assay type: functional
Summary of the method: as §2

[17] = Chemical stability in 10 mM pH 7.4 PBS buffer assessed as parent compound remaining at 1 uM at 37 degC after 24 hrs by HPLC method; assay type: physicochemical; settings: read-out: Stability
Summary of the method: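 DMSO stock was diluted into pre-warmed 10 mM PBS, pH 7.4, with 1% v/v DMSO final, and incubated at 37 °C. Aliquots were taken at set times and injected directly onto reversed-phase HPLC (ODS column, water + 0.1% TFA eluent, external standard). The result is percent parent remaining after 24 h, mean ± SD, n = 3.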

KB [18] = experiment: Prodrug conversion in human KB cells lysates assessed as formation of cysteine conjugates at 500 uM in presence of 10 mM cysteine by LC-HRMS method; assay type: ADME, cell-based, Lysate
Summary of the method: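 KB cells (5 × 10^6) were lysed by freeze/thaw. DMSO stock prepared just before use was added to lysate already containing cysteine, with DMSO matched in controls, and incubated at 37 °C. Aliquots taken at 30 min and 1 h were mixed with two volumes of acetonitrile and centrifuged (4 °C, 10,000 g, 10 min). They were analysed by LC-HRMS in positive mode using a water + 0.1% formic acid/methanol gradient.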

KB [19] = experiment: Induction of apoptosis in human KB cells assessed as early apoptotic cells level at 20 uM after 48 hrs by Annexin V and propidium iodide staining based flow cytometry (reference value: 7.08%); assay type: functional
Summary of the method: as §2

KB [20] = experiment: Induction of apoptosis in human KB cells assessed as late apoptotic cells level at 20 uM after 48 hrs by Annexin V and propidium iodide staining based flow cytometry (reference value: 2.26%); assay type: functional
Summary of the method: as §2

KB [21] = experiment: Induction of apoptosis in human KB cells assessed as viable cells level at 5 uM after 48 hrs by Annexin V and propidium iodide staining based flow cytometry (reference value: 87.4%); assay type: functional
Summary of the method: as §2

KB [22] = experiment: Induction of apoptosis in human KB cells assessed as necrotic cells level at 20 uM after 48 hrs by Annexin V and propidium iodide staining based flow cytometry (reference value: 3.23%); assay type: functional
Summary of the method: as §2

- Retention_time (KB [1]): 5.75 min
- IC50 (A549): 7.5 µM
- IC50 (KB [5]): 6.47 µM
- remaining at 24 h, 1 µM [7]: 24.2%
- IC50 (B16): 4.84 µM
- remaining at 24 h, 1 µM [17]: 109%
- Retention_time (KB [18]): 2.42 min
SMILES: C=C1C(=O)[C@@]23[C@H](O)C[C@@H]4C(C)(C)C(=O)CC[C@@]4(C)[C@@H]2CC[C@@H]1[C@H]3O [GLAUCOCALYXIN A]
- Activity (KB [2]): 10.7%
- Activity (KB [3]): 76.1%
- Activity (KB [4]): 6.89%
- Activity (KB [6]): 43.9%
- IC50 [8]: 5.52 µM
- IC50 [9]: 11.7 µM
- Activity (KB [10]): 14.3%
- Activity (KB [11]): 4.95%
- Activity (KB [12]): Dose-dependent effect
- IC50 [13]: 8.62 µM
- IC50 [14]: 8.11 µM
- Activity (KB [15]): 2.69%
- Activity (KB [16]): 3.69%
- Activity (KB [19]): 33.4%
- Activity (KB [20]): 19%
- Activity (KB [21]): 80.6%
- Activity (KB [22]): 3.59%
